This sample holds only a part of the variants without activity.
B1: tRNA (parent)
chain: GUUCCGUUGGCGUAAUGGUAACGCGUCUCCCUCCUAAGGAGAAGACUGCGGGUUCGAGUCCCGUACGGAACG

Variants of: B1
Assay: yeast fitness relative to wild type (ratio to wild type); higher = fitter; tRNA-Arg(CCU), competitive growth, 37 C, YPD
Procedure, shortened: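 Gene amplicons from the start population and from each of six end populations were read by 100-nucleotide paired-end sequencing. Those end populations came from pooled Saccharomyces cerevisiae strains carrying tRNA-Arg(CCU) gene variants at the native locus, competed in YPD at 37°C for 24 hours. Fitness relative to wild type was worked out from changes in genotype frequencies. Genotypes needed ≥ 100 starting reads, and estimates < 0.5 were set to 0.5.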
For GUUCCGUUGGUGUAAUGGUAAGGCGUCUCCCUCCUAAGGAGAAGACUGCGGGUUCGAAUCUCGUACGGAACG [C11U C22G G58A C61U], the yeast fitness was 0.608.
Work on GUUCCGUUGGUGUAAUGGUAACGGGUCUCCCUCCUAAGGAGAAGACUGCGGGUUCGAGUCACGUACGGAACG [C11U C24G C61A] yielded a yeast fitness of 0.569.
With GUUCCGUUGGUGUAAUGGUAACGCGUCUACCUCCCAAGGAGAAGACUGCGGGUUCGAGUCCCGUACGGAACG [C11U C29A U35C] the yeast fitness was ≤ 0.5.
In the case of GUUCCGUUGGUGUAAUGGUAACGUGUCUCUCUCCUAAGGAGAAGACUGCGGGUUCGCGUCCCCUACGGAACG [C11U C24U C30U A57C G63C], the yeast fitness is reported as ≤ 0.5.
In the case of GUUCCGUUGGUGUAAUGGUAACGGGUCUCCCUCCUAAGGAGAAGACUGCGGGUUCGAGUCCGGUACGGAACG [C11U C24G C62G], the yeast fitness is reported as ≤ 0.5.
Work on GUUCCGUUGGUGUAAUGGUAACGGGUCUCCCUCCUAAGGAGAAGACUGCGGGUUCGAGUCCCCUACAGAACG [C11U C24G G63C G67A] yielded a yeast fitness of 0.568.
In the case of GUUCCGUUGGUGUAAUGGUAACGCGUAUCCCUCCUAAGGAGAAGACUGCGGAUUCGAGUCCCGUACGGAACG [C11U C27A G52A], the yeast fitness is reported as ≤ 0.5.
For GUUCCGUUGGUGUAAUGGUAACGCGUAUCCCUCCUAAGGAGAAGACUGCGCGUUCCAGUCCCGUACGGAACG [C11U C27A G51C G56C], the yeast fitness was ≤ 0.5.
Variant GUUCCGUUGGUGUAAUGGUAACGGGUCUCCCUCCUAAGGAGAAGACAGCGGGUUCGAGUCCCGUACGGAACG [C11U C24G U47A] has a yeast fitness of 0.565.
With GUUCCGUUGGUGUAAUGGUAACGCGUGUCCCUCCUAAGGAGAAGACUGCGGGUUUGAGUCCCGUAAGGAACG [C11U C27G C55U C66A] the yeast fitness was ≤ 0.5.
In the case of GUUCCGUUGGUGUAAUGGUAACGCGUGUCCCUCCUAAGGAGAAGACUCGGGGUUCGAGUCCCGUACGGAACG [C11U C27G G48C C49G], the yeast fitness is reported as ≤ 0.5.
In the case of GUUCCGUUGGUGUAAUGGUAACGCGUCUGCCUCCUACGGAGUAGACUGCGGGUUCGAGUCCCGUACGGAACG [C11U C29G A37C A42U], the yeast fitness is reported as ≤ 0.5.
Work on GUUCCGUUGGUGUAAUGGUAACGCGUAUACCUCCUAUGGAGAAGUCUGCGGGUUCGAGUCCCGUACGGAACG [C11U C27A C29A A37U A45U] yielded a yeast fitness of 0.54.
With GUUCCGUUGGUGUAAUGGUAACGGGUCUCCCUCCUAAGGAGAAGCCUGCGGGUUCGAGUACCGUACGUAACG [C11U C24G A45C C60A G68U] the yeast fitness was ≤ 0.5.
For GUUCCGUUGGUGUAAUGGUAACGGGUCUCCCUCCUAAGGAGAAGACUGCGGGUUCGAGUCCCGUACGGAACG [C11U C24G], the yeast fitness was 0.614.
For GUUCCGUUGGUGUAAUGGUAACGAGUCUCCCUCCUAAGGAGAAGACUGCGGGUUCGAGUCCCGUACGGAUCG [C11U C24A A70U], the yeast fitness was ≤ 0.5.
In the case of GUUCCGUUGGUGUAAUGGUAACGCGUCUACCUCCUAAGGAGAAGACUGCGGGUACGAGUCCCGUACGGACCG [C11U C29A U54A A70C], the yeast fitness is reported as ≤ 0.5.
In the case of GUUCCGUUGGUGUAAUGGUAACGAGUCUCCCUCUUAUGCUGAAGACUGCGGAUUGGAGUCCCGUACGGAACG [C11U C24A C34U A37U G39C A40U G52A C55G], the yeast fitness is reported as ≤ 0.5.
In the case of GUUCCGUUGGUGUAAUGGUAACGCGUUUCCCUCCUAAGGAGAAGACUGCGGCUUGGAGUCCCGUACGGAACG [C11U C27U G52C C55G], the yeast fitness is reported as ≤ 0.5.
In the case of GUUCCGUUGGUGUAAUGGUAACGGGUCUCCCUCCUAAGGAGGAGACUGCGGGUUCGAGUCCCGUACGGAACG [C11U C24G A42G], the yeast fitness is reported as ≤ 0.5.
In the case of GUUCCGUUGGUGUAAUGGUAACGUGUCUCCCUCCUAAGGAGAACACUGAGGGUUCGAGUCCCGUACGGCACG [C11U C24U G44C C49A A69C], the yeast fitness is reported as ≤ 0.5.
For GUUCCGUUGGUGUAAUGGUAACGCGUCUACCUCCUAAGGAGAAGACUGCGGGUUCGUGUCCUGUACGGAACG [C11U C29A A57U C62U], the yeast fitness was ≤ 0.5.
With GUUCCGUUGGUGUAAUGGUAACGCGUUUCCCUCCUAAGGAGAAGACUGCGGGUUCGAGUCCCGUACGGAACG [C11U C27U] the yeast fitness was 0.906.
Variant GUUCCGUUGGUGUAAUGGUAACGCGUGUCCCUCCUAAGGAGAAGACUGCGGGUUCGAGUCCCGUACGGAACG [C11U C27G] has a yeast fitness of 0.703.
GUUCCGUUGGUGUAAUGGUAAUGCGUCUCCCUCCUAAGGAGAAGACUGCGGGUUCGAGUCCCGUACAGAACG [C11U C22U G67A] gave a yeast fitness of 0.586.
In the case of GUUCCGUUGGUGUAAUGGUAAUGCGUCUGCCUCUUAAGGAGAAGACUCCGGGUUCGGGUCCCGUACGGAACG [C11U C22U C29G C34U G48C A57G], the yeast fitness is reported as ≤ 0.5.
For GUUCCGUUGGUGUAAUGGUAACGUGUCUCCCUCCUAAGGAGAAGACUGCGGGAUCGAGUCCCGUAUGGAACG [C11U C24U U53A C66U], the yeast fitness was ≤ 0.5.
In the case of GUUCCGUUGGUGUAAUGGUAACGCGUAUCCCUCCUAAGGAGAAGACUGCAGGUUCGAGUCCCGUACGGUACG [C11U C27A G50A A69U], the yeast fitness is reported as ≤ 0.5.
Variant GUUCCGUUGGUGUAAUGGUAACGCGUUUCCUUCCUAGGGAGUAGACUCUGGGUUCGAGUCCCGUACGGAACG [C11U C27U C31U A37G A42U G48C C49U] has a yeast fitness of 0.54.
With GUUCCGUUGGUGUAAUGGUAAUGUGUCUCCCUCCUAAGGAAAAGACUGCGGGUUCGAGUCCCGUCCGGAACG [C11U C22U C24U G41A A65C] the yeast fitness was ≤ 0.5.
For GUUCCGUUGGUGUAAUGGUAAGGCGUCUGCCUCCUAAGGAAAAGACUGCGGGUACGAGUCCCGUACGGAACG [C11U C22G C29G G41A U54A], the yeast fitness was ≤ 0.5.
With GUUCCGUUGGUGUAAUGGUAACGCGUGUGCCUCCUAAGGAGAAGACUGUGGGUUCGAGUCCCCUACGGAACG [C11U C27G C29G C49U G63C] the yeast fitness was ≤ 0.5.
For GUUCCGUUGGUGUAAUGGUAACGCGUCUACCUCCUAAGGAGAAGACUGCGGGUUCGUGUCCUGUACGGAUCG [C11U C29A A57U C62U A70U], the yeast fitness was ≤ 0.5.
In the case of GUUCCGUUGGUGUAAUGGUAACGCGUAUCCCUCCUAAGGAGAAGAAUGCGGGUUCGAGUCCCGUACGGAUCG [C11U C27A C46A A70U], the yeast fitness is reported as ≤ 0.5.
For GUUCCGUUGGUGUAAUGGUAAUGCGUCUCCCUCCUAAGGAGAAGACUGCGGGUUCGAAUCCCGUAUGGAACG [C11U C22U G58A C66U], the yeast fitness was 0.532.
For GUUCCGUUGGUGUAAUGGUAACGCGUGUCCCUCCUAAGGAGAAGACUGCGGGUUCGAGUCCUGUUCGGAACG [C11U C27G C62U A65U], the yeast fitness was ≤ 0.5.
In the case of GUUCCGUUGGUGUAAUGGUAAUGCGUCUCCCUCCUAAGGAGAACACUGCGGGUUCGAGUCCUGUACGGAACG [C11U C22U G44C C62U], the yeast fitness is reported as ≤ 0.5.
